Reference: ChEMBL document CHEMBL4422671, “New Quinolylnitrones for Stroke Therapy: Antioxidant and Neuroprotective ( Z)- N- tert-Butyl-1-(2-chloro-6-methoxyquinolin-3-yl)methanimine Oxide as a New Lead-Compound for Ischemic Stroke Treatment” (J Med Chem, 2019)
Activity calls are given as the source filed them. No cut-off for these calls is given here.

System: Primary neuron
Test: Neuroprotective activity against oxygen-glucose deprivation-induced cell death in Sprague-Dawley rat primary neuronal cells assessed as cell viability at 0.5 to 250 uM treated at onset of recovery period and measured at 24 hrs of recovery by MTT assay relative to control
Format: functional, cell-based
Settings: not given
Procedure, shortened: (§1)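 Rat cortical neurons from E16–17 Sprague-Dawley embryos, used at 6–7 days in serum-free medium. OGD: glucose-free medium bubbled with 95% N2/5% CO2, <0.1% O2, 6.5% CO2, 37 °C, 4 h. Compound added at start of 24 h normoxic recovery. Viability by MTT (0.2 mg/mL, 1.5 h), lysis with HCl/SDS, read at 595/690 nm, relative to 100% control. Four to eight culture batches, each in quadruplicate.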

Compound	Activity
Cc1ccc2nc(Cl)c(/C=N/Cc3ccccc3)cc2c1	inactive
Cc1ccc2nc(Cl)c(/C=N/O)cc2c1	inactive

System: not listed separately
Test: Neuroprotective activity against oxygen-glucose deprivation-induced cell death in Sprague-Dawley rat primary neuronal cells assessed as cell viability at 50 uM treated at onset of recovery period and measured at 24 hrs of recovery by MTT assay relative to control
Format: functional
Settings: Primary neuron, read-out: Activity
Procedure, shortened: as §1

Compound	viability at 50 µM [%]
Cc1ccc2nc(Cl)c(/C=[N+](\[O-])Cc3ccccc3)cc2c1	56.8

System: not listed separately
Test: Antioxidant activity assessed as ABTS radical cation scavenging activity by measuring trolox equivalents at 10 uL after 1 min
Format: functional
Settings: not given
Procedure, shortened: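 ABTS radical cation made from 2 mM aqueous ABTS plus 0.17 mM potassium persulfate in 20 mM phosphate buffer pH 7.4, kept 12–16 h dark at rt. Diluted with ethanol to A734 0.70, then mixed with 10 μL compound from 10 mM stock. Absorbance read at rt 1 min after mixing. Trolox as standard.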

Compound	Activity
CC(C)(C)/[N+]([O-])=C/c1cc2ccccc2nc1O	6%
COc1ccc2nc(Cl)c(/C=[N+](/C)[O-])cc2c1	inactive
Cc1c(C)c2c(c(C)c1O)CCC(C)(C(=O)O)O2 (stereo unspecified)	91%
CC(C)(C)/[N+]([O-])=C/c1cc2ccccc2nc1Cl	inactive
COc1ccc2nc(Cl)c(/C=[N+](\[O-])Cc3ccccc3)cc2c1	inactive

System: not listed separately
Test: Neuroprotective activity against oxygen-glucose deprivation-induced cell death in Sprague-Dawley rat primary neuronal cells assessed as cell viability at 250 uM treated at onset of recovery period and measured at 24 hrs of recovery by MTT assay relative to control
Format: functional
Settings: Primary neuron, read-out: Activity
Procedure, shortened: as §1

Compound	viability at 250 µM [%]
CC(C)(C)/[N+]([O-])=C/c1cc2ccccc2nc1O	55

System: Primary neuron
Test: Neuroprotective activity against oxygen-glucose deprivation-induced cell death in Sprague-Dawley rat primary neuronal cells assessed as cell viability at 1 to 100 uM treated at onset of recovery period and measured at 24 hrs of recovery by MTT assay relative to control
Format: functional, cell-based
Settings: not given
Procedure, shortened: as §1

Compound	Activity
COc1ccc2cc(/C=[N+](\[O-])Cc3ccccc3)c(Cl)nc2c1	inactive
COc1ccc(OC)c2nc(Cl)c(/C=[N+](\[O-])Cc3ccccc3)cc12	inactive
COc1nc2ccc(C)cc2cc1/C=[N+](\[O-])Cc1ccccc1	inactive
COc1ccc2nc(Cl)c(C=O)cc2c1	inactive
[O-]/[N+](=C\c1cc2ccccc2nc1Cl)Cc1ccccc1	inactive
CC(C)(C)/[N+]([O-])=C/c1cc2ccccc2n2nnnc12	inactive
CC(C)(C)/[N+]([O-])=C/c1cc2ccccc2nc1Cl	inactive
COc1nc2ccccc2cc1/C=[N+](\[O-])Cc1ccccc1	inactive

System: Primary neuron
Test: Neuroprotective activity against oxygen-glucose deprivation-induced cell death in Sprague-Dawley rat primary neuronal cells assessed as cell viability at 1 to 250 uM treated at onset of recovery period and measured at 24 hrs of recovery by MTT assay relative to control
Format: functional, cell-based
Settings: not given
Procedure, shortened: as §1

Compound	Activity
Cc1ccc2nc(O)c(/C=[N+](\[O-])C(C)(C)C)cc2c1	Active
Cc1ccc2nc(Cl)c(/C=N/C(C)(C)C)cc2c1	inactive
[O-]/[N+](=C\c1cc2cc(Cl)ccc2nc1Cl)Cc1ccccc1	inactive
COc1ccc2nc(Cl)c(/C=[N+](/C)[O-])cc2c1	inactive
Cc1ccc2nc(Cl)c(/C=N/N)cc2c1	inactive
Cc1ccc2nc(Cl)c(/C=N/NCc3ccccc3)cc2c1	inactive
Cc1ccc2nc(O)c(/C=[N+](\[O-])Cc3ccccc3)cc2c1	Active
Cc1ccc2nc(Cl)c(/C=[N+](\[O-])c3ccccc3)cc2c1	inactive
Cc1ccc2ncc(/C=[N+](\[O-])Cc3ccccc3)cc2c1	Active
Cc1ccc2nc(N(C)C)c(/C=[N+](\[O-])Cc3ccccc3)cc2c1	Active
[O-]/[N+](=C\c1cc2cc(O)ccc2nc1Cl)Cc1ccccc1	inactive

System: Primary neuron
Test: Neuroprotective activity against oxygen-glucose deprivation-induced cell death in Sprague-Dawley rat primary neuronal cells assessed as cell viability at 1 to 10 uM treated at onset of recovery period and measured at 24 hrs of recovery by MTT assay relative to control
Format: functional, cell-based
Settings: not given
Procedure, shortened: as §1

Compound	Activity
CNc1nc2ccc(C)cc2cc1/C=[N+](\[O-])Cc1ccccc1	inactive

System: not listed separately
Test: Antioxidant activity assessed as DPPH free radical scavenging activity at 0.1 mM measured after 20 to 60 mins
Format: functional
Settings: not given
Procedure, shortened: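 DPPH 0.1 mM in absolute ethanol with compound at 0.1 mM final (from DMSO). Absorbance at 517 nm recorded after 20 and 60 min at rt. NDGA as standard.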

Compound	Activity
CC(C)(C)/[N+]([O-])=C/c1cc2ccccc2nc1O	inactive
COc1ccc2nc(Cl)c(/C=[N+](/C)[O-])cc2c1	inactive
CC(Cc1ccc(O)c(O)c1)C(C)Cc1ccc(O)c(O)c1 (stereo unspecified) [NORDIHYDROGUAIARETIC ACID]	93%
CC(C)(C)/[N+]([O-])=C/c1cc2ccccc2nc1Cl	7%
COc1ccc2nc(Cl)c(/C=[N+](\[O-])Cc3ccccc3)cc2c1	3%

System: not listed separately
Test: Antiinflammatory activity assessed as NO release at 100 uM after 60 mins in presence of L-cysteine by Griess reagent-based relative to control
Format: functional
Settings: not given
Procedure, shortened: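 NO-release test: compound at 100 μM final (from DMSO) in 50 mM phosphate buffer pH 7.4 containing 1 mM L-cysteine, 60 min at 37 °C. Reaction mixture then treated with Griess reagent, left 10 min at rt, absorbance read at 540 nm. Sodium nitroprusside as standard. Mean of three to four determinations.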

Compound	Activity [%]
COc1ccc2nc(Cl)c(/C=[N+](/C)[O-])cc2c1	11
CC(C)(C)/[N+]([O-])=C/c1cc2ccccc2nc1Cl	7.5
COc1ccc2nc(Cl)c(/C=[N+](\[O-])Cc3ccccc3)cc2c1	12.5

System: not listed separately
Test: Antioxidant activity assessed as superoxide anion scavenging activity at 0.1 mM pH 7.4 after 10 mins by NBT assay
Format: functional
Settings: not given
Procedure, shortened: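 Superoxide generated by xanthine/xanthine oxidase (0.07 U/mL) in 0.1 M phosphate buffer pH 7.4 containing NBT and compound at 0.1 mM final. After 10 min at rt, absorbance read at 560 nm. Caffeic acid as standard.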

Compound	Activity [%]
CC(C)(C)/[N+]([O-])=C/c1cc2ccccc2nc1O	23
COc1ccc2nc(Cl)c(/C=[N+](/C)[O-])cc2c1	29
O=C(O)/C=C/c1ccc(O)c(O)c1	15
CC(C)(C)/[N+]([O-])=C/c1cc2ccccc2nc1Cl	16
COc1ccc2nc(Cl)c(/C=[N+](\[O-])Cc3ccccc3)cc2c1	18

System: Primary neuron
Test: Neuroprotective activity against oxygen-glucose deprivation-induced cell death in Sprague-Dawley rat primary neuronal cells assessed as cell viability at 0.5 to 10 uM treated at onset of recovery period and measured at 24 hrs of recovery by MTT assay relative to control
Format: functional, cell-based
Settings: not given
Procedure, shortened: as §1

Compound	Activity
Cc1ccc2nc(Cl)c(/C=N/OCc3ccccc3)cc2c1	inactive

Biological target: Lipoxygenase (Glycine max, UniProt Q39829)
Test: Inhibition of soybean lipoxygenase using sodium linoleate as substrate by UV-based analysis
Settings: not given
Procedure, shortened: (§2)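 Soybean lipoxygenase (enzyme 1/9 ×10⁻⁴ w/v in saline) incubated at rt with 0.1 mM sodium linoleate and compound in DMSO, at several concentrations from 1 to 100 µM diluted from 10 mM stock. Conversion to 13-hydroperoxylinoleic acid recorded at 234 nm; IC50 derived. NDGA as reference inhibitor.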

Compound	IC50 [µM]
CC(C)(C)/[N+]([O-])=C/c1cc2ccccc2nc1O	36.5
CC(C)(C)/[N+]([O-])=C/c1cc2ccccc2nc1Cl	32.5
COc1ccc2nc(Cl)c(/C=[N+](\[O-])Cc3ccccc3)cc2c1	100

System: Primary neuron
Test: Neuroprotective activity against oxygen-glucose deprivation-induced cell death in Sprague-Dawley rat primary neuronal cells assessed as cell viability at 0.3 to 100 uM treated at onset of recovery period and measured at 24 hrs of recovery by MTT assay relative to control
Format: functional, cell-based
Settings: not given
Procedure, shortened: as §1

Compound	Activity
COc1ccc2nc(Cl)c(/C=[N+](\[O-])Cc3ccccc3)cc2c1	inactive

System: not listed separately
Test: Neuroprotective activity against oxygen-glucose deprivation-induced cell death in Sprague-Dawley rat primary neuronal cells assessed as cell viability at 10 uM treated at onset of recovery period and measured at 24 hrs of recovery by MTT assay relative to control
Format: functional
Settings: Primary neuron, read-out: Activity
Procedure, shortened: as §1

Compound	viability at 10 µM [%]
Cc1ccc2nc(Cl)c(/C=[N+](\[O-])Cc3ccccc3)cc2c1	55.4

System: not listed separately
Test: Neuroprotective activity against oxygen-glucose deprivation-induced cell death in Sprague-Dawley rat primary neuronal cells assessed as cell viability at 100 uM treated at onset of recovery period and measured at 24 hrs of recovery by MTT assay relative to control
Format: functional
Settings: Primary neuron, read-out: Activity
Procedure, shortened: as §1

Compound	viability at 100 µM [%]
CC(C)(C)/[N+]([O-])=C/c1cc2ccccc2nc1O	48.8

System: not listed separately
Test: Antioxidant activity assessed as hydroxyl radical scavenging activity at 0.1 mM measured after 30 mins
Format: functional
Settings: not given
Procedure, shortened: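 Hydroxyl radicals from Fe3+/ascorbic acid: EDTA 0.1 mM, Fe3+ 167 μM, DMSO 33 mM, compound 0.1 mM and ascorbic acid 10 mM in 50 mM phosphate buffer pH 7.4. Incubated 37 °C for 30 min, stopped with 17% w/v TCA. Read-out is inhibition of formaldehyde formation, given as % scavenging. Trolox as reference.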

Compound	Activity [%]
CC(C)(C)/[N+]([O-])=C/c1cc2ccccc2nc1O	99
COc1ccc2nc(Cl)c(/C=[N+](/C)[O-])cc2c1	100
Cc1c(C)c2c(c(C)c1O)CCC(C)(C(=O)O)O2 (stereo unspecified)	73
CC(C)(C)/[N+]([O-])=C/c1cc2ccccc2nc1Cl	97
COc1ccc2nc(Cl)c(/C=[N+](\[O-])Cc3ccccc3)cc2c1	65

Biological target: Lipoxygenase (Glycine max) (UniProt Q39829)
Test: Inhibition of soybean lipoxygenase at 1 to 100 uM using sodium linoleate as substrate by UV-based analysis relative to control
Settings: not given
Procedure, shortened: as §2

Compound	inhibition [%]
COc1ccc2nc(Cl)c(/C=[N+](/C)[O-])cc2c1	26

System: not listed separately
Test: Antioxidant activity assessed as inhibition of linoleic acid peroxidation activity at 10 uL
Format: functional
Set-up: scale not given: the % may be the effect or the level left
Settings: not given
Procedure, shortened: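 AAPH-initiated peroxidation of sodium linoleate dispersion (16 mM, 10 μL) in 0.05 M phosphate buffer pH 7.4 at 37 °C under air. Initiator was 50 μL of 40 mM AAPH, with 10 μL compound added. Conjugated diene hydroperoxide followed at 234 nm. Trolox as reference.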

Compound	Activity
CC(C)(C)/[N+]([O-])=C/c1cc2ccccc2nc1O	100%
COc1ccc2nc(Cl)c(/C=[N+](/C)[O-])cc2c1	100%
Cc1c(C)c2c(c(C)c1O)CCC(C)(C(=O)O)O2 (stereo unspecified)	88%
CC(C)(C)/[N+]([O-])=C/c1cc2ccccc2nc1Cl	inactive
COc1ccc2nc(Cl)c(/C=[N+](\[O-])Cc3ccccc3)cc2c1	100%

System: Rattus norvegicus
Test: Antiinflammatory activity in Fisher 344 rat model of carrageenan-induced edema assessed as inhibition of carrageenan-induced paw edema at 0.01 mmol/kg, ip dosed simultaneously with carrageenan injection relative to control
Format: functional
Settings: Fisher 344, ip
Procedure, shortened: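 Fisher 344 rats (150–200 g), both sexes. Edema was induced by intradermal injection of 0.1 mL 2% carrageenan in water into the right hind paw. Compound was suspended in water with a few drops of Tween 80. Rats were euthanized 3.5 h later. The injected-minus-uninjected paw weight difference was compared with water or Tween-water controls as % inhibition. Mean of two experiments, n = 6 each.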

Compound	inhibition in vivo at 10 µmol/kg [%]
COc1ccc2c(c1)c(CC(=O)O)c(C)n2C(=O)c1ccc(Cl)cc1 [INDOMETHACIN]	47
